{"source": "PubChem BioAssay", "note": "Active and inactive are the calls of the source.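 The calls were made as follows, unless noted: active = growth inhibition above 25% in both replicates, a cutoff set 3 SD above the mean; inconclusive = above 25% in only one replicate; inactive = the rest.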", "data": [{"test": "S. cerevisiae growth inhibition in permissive medium (OD615), pilot counter-assay for S. cerevisiae lifespan shortening project, permissive growth control (AID 705)", "conditions": "OD615, 24 h, at 10 µM, stronger effect = higher value", "summary_of_the_method": "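System: engineered DeaD yeast; Medium: permissive raffinose/galactose medium; Compound dosing: 10 µM single dose, 0.25% DMSO; Incubation: 4 h cell pre-growth, 24 h exposure at 30 °C; Technique: OD at 615 nm; Evaluation: growth inhibition from lowered OD615 after 24 h.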", "values": [{"smiles": "CC(=O)Nc1ccc(S(=O)(=O)NCc2ccc3c(c2)cc(C)n3C)cc1", "growth inhibition": "8.2% (inactive)"}, {"smiles": "CCOc1ccc(N(CC(=O)Nc2ccccc2)S(C)(=O)=O)cc1", "growth inhibition": "0.69% (inactive)"}, {"smiles": "O=C1NCC2=C1C(c1ccc(Br)cc1)Nc1ccccc1N2", "note": "(stereo not given)", "growth inhibition": "-14.3% (inactive)"}, {"smiles": "COc1ccccc1C(=O)NC(CCSC)C(=O)NCC(c1ccco1)N(C)C", "note": "(stereo not given)", "growth inhibition": "-10.1% (inactive)"}, {"smiles": "COC(=O)c1ccc(-c2nc(-c3ccc(Br)o3)no2)cc1", "growth inhibition": "-14% (inactive)"}, {"smiles": "CCOc1ccc(C2CC(c3ccc(OC)cc3)n3ncnc3N2)cc1", "note": "(stereo not given)", "growth inhibition": "1.92% (inactive)"}, {"smiles": "O=C(NCC(c1ccc(F)cc1)N1CCOCC1)c1ccc(Br)o1", "note": "(stereo not given)", "growth inhibition": "-9.34% (inactive)"}, {"smiles": "Cc1noc(C)c1S(=O)(=O)N(CC(=O)N1CCCC1)c1ccc(C(C)C)cc1", "growth inhibition": "-1.45% (inactive)"}, {"smiles": "O=C(CSc1nc2c(c(=O)n1-c1ccc(Cl)cc1)SCC2)Nc1nccs1", "growth inhibition": "-2.95% (inactive)"}, {"smiles": "CCOc1ccc(C2CC(c3ccc(CC)cc3)n3nc(N)nc3N2)cc1", "note": "(stereo not given)", "growth inhibition": "1.88% (inactive)"}, {"smiles": "COC(=O)CSc1nc(C)cc(Oc2ccccc2)n1", "growth inhibition": "-8.61% (inactive)"}, {"smiles": "CCCN(CCC)C(=O)CCS(=O)(=O)c1cccc2nsnc12", "growth inhibition": "-9.5% (inactive)"}, {"smiles": "O=C(NC1CCCC1)C1c2ccccc2C(=O)N1CCCN1CCOCC1", "note": "(stereo not given)", "growth inhibition": "-2.13% (inactive)"}, {"smiles": "CCCCCOC(=O)NCC(O)c1ccccc1", "note": "(stereo not given)", "growth inhibition": "-12.5% (inactive)"}, {"smiles": "Cc1cc(C)c2c(=O)n(CC(=O)N3CCC(N4CCCCC4)CC3)sc2n1", "growth inhibition": "4.7% (inactive)"}, {"smiles": "Cn1c(=O)c2cc(NCc3ccccc3)nnc2n(C)c1=O", "growth inhibition": "-12.8% (inactive)"}, {"smiles": "COC(=O)C1=CNC=C(C(=O)OC)C1c1ccc(C(=O)OC)cc1", "growth inhibition": "1.55% (inactive)"}, {"smiles": "CC(O)c1cccc(NC(=O)CCC(=O)O)c1", "note": "(stereo not given)", "growth inhibition": "0.85% (inactive)"}, {"smiles": "CCSc1nnc(NC(=O)c2cc3c(s2)CCCC3)s1", "growth inhibition": "-3.65% (inactive)"}, {"smiles": "CC(CCc1ccco1)NC(=O)c1cc2c(-c3ccccc3F)nn(C)c2s1", "note": "(stereo not given)", "growth inhibition": "-0.025% (inactive)"}, {"smiles": "COc1ccc(CNC(=O)c2ccc3c(c2)N(C)C(=O)CS3=O)cc1", "note": "(stereo not given)", "growth inhibition": "-1% (inactive)"}, {"smiles": "Cc1ccc(OCCN2CCCCCC2)c(C)c1", "growth inhibition": "-6.26% (inactive)"}, {"smiles": "C(=N\\c1nccs1)/c1cccnc1", "growth inhibition": "-7.2% (inactive)"}, {"smiles": "Cc1ccc(S(=O)(=O)CCc2nc3ccccc3n2CCC#N)cc1", "growth inhibition": "4.59% (inactive)"}, {"smiles": "CCOC(=O)CC1C(=O)NCCN1Cc1cccc(OC)c1", "note": "(stereo not given)", "growth inhibition": "-12.5% (inactive)"}, {"smiles": "COc1ccc(-c2cc(C(F)(F)F)n3nc(C)cc3n2)cc1", "growth inhibition": "-16.1% (inactive)"}, {"smiles": "Cn1c(=O)[nH]c(=O)c2c1nc(N1CCCCC1)n2CCSc1nc2ccccc2o1", "growth inhibition": "-4.52% (inactive)"}, {"smiles": "O=C(CN1C(=O)c2ccccc2S1(=O)=O)NC1CCCCCC1", "growth inhibition": "2.58% (inactive)"}, {"smiles": "CC(C)n1c(=O)[nH]c2ccccc21", "growth inhibition": "-18.3% (inactive)"}, {"smiles": "O=C(O)C1C2C=CC3(CN(C/C=C/c4ccccc4)C(=O)C13)O2", "note": "(stereo not given)", "growth inhibition": "-17.1% (inactive)"}, {"smiles": "CCCn1nc2ccccc2c1P(=N)(N1CCOCC1)N1CCOCC1", "growth inhibition": "-7.87% (inactive)"}, {"smiles": "CCOc1ccc(C2N(c3ccc(F)cc3)C(=O)C3CCCN32)cc1", "note": "(stereo not given)", "growth inhibition": "-6.9% (inactive)"}, {"smiles": "COc1ccc(-n2c(C)nc3c(cnn3-c3ccc(C)c(C)c3)c2=O)cc1", "growth inhibition": "-13.7% (inactive)"}, {"smiles": "CCSCCOC(=O)C1=C(C)NC(=O)NC1c1cccc(OC)c1OC", "note": "(stereo not given)", "growth inhibition": "-15% (inactive)"}, {"smiles": "CCOc1ccc(NC(=O)CSc2nc3c(c(=O)n2-c2ccccc2OC)SCC3)cc1", "growth inhibition": "-4.54% (inactive)"}, {"smiles": "CCOc1ccccc1N1C(=O)c2cccnc2C1=O", "growth inhibition": "-9.2% (inactive)"}, {"smiles": "CCOc1ccc(-n2c(SCC(=O)NCc3ccco3)nc3c(c2=O)SCC3)cc1", "growth inhibition": "-21.1% (inactive)"}, {"smiles": "Cc1ccc(-c2nnc3n2N=C(c2ccccc2)CS3)cc1", "growth inhibition": "-5.77% (inactive)"}, {"smiles": "Cc1cc(N2CCCC2)n2nc(C)nc2n1", "growth inhibition": "-10.1% (inactive)"}, {"smiles": "CS(=O)(=O)c1ccc(N)cc1", "growth inhibition": "-13.1% (inactive)"}]}, {"test": "S. cerevisiae growth inhibition in restrictive medium, OD615, pilot screen, restrictive growth control, yeast lifespan reduction project (AID 706;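 active = growth inhibition above a set limit, 3 SD over mean compound inhibition, in both replicates, cut at about 43% in these data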;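 also: modified DeaD lifespan yeast strain shifted to restrictive glucose medium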)", "conditions": "OD615, 48 h, at 10 µM, stronger effect = higher value", "summary_of_the_method": "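Material: modified S. cerevisiae; buffer or medium: CSMM-D glucose medium; doses: one concentration, 10 µM final, 0.25% DMSO; incubation: 48 h compound exposure at 30 °C; detection: optical density at 615 nm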", "values": [{"smiles": "CC(=O)Nc1ccc(S(=O)(=O)NCc2ccc3c(c2)cc(C)n3C)cc1", "growth inhibition": "10.1% (inactive)"}, {"smiles": "CCOc1ccc(N(CC(=O)Nc2ccccc2)S(C)(=O)=O)cc1", "growth inhibition": "-1.96% (inactive)"}, {"smiles": "O=C1NCC2=C1C(c1ccc(Br)cc1)Nc1ccccc1N2", "note": "(stereo not given)", "growth inhibition": "-0.565% (inactive)"}, {"smiles": "COc1ccccc1C(=O)NC(CCSC)C(=O)NCC(c1ccco1)N(C)C", "note": "(stereo not given)", "growth inhibition": "-0.55% (inactive)"}, {"smiles": "COC(=O)c1ccc(-c2nc(-c3ccc(Br)o3)no2)cc1", "growth inhibition": "-20.4% (inactive)"}, {"smiles": "CCOc1ccc(C2CC(c3ccc(OC)cc3)n3ncnc3N2)cc1", "note": "(stereo not given)", "growth inhibition": "21% (inactive)"}, {"smiles": "O=C(NCC(c1ccc(F)cc1)N1CCOCC1)c1ccc(Br)o1", "note": "(stereo not given)", "growth inhibition": "-13.2% (inactive)"}, {"smiles": "Cc1noc(C)c1S(=O)(=O)N(CC(=O)N1CCCC1)c1ccc(C(C)C)cc1", "growth inhibition": "-1.11% (inactive)"}, {"smiles": "O=C(CSc1nc2c(c(=O)n1-c1ccc(Cl)cc1)SCC2)Nc1nccs1", "growth inhibition": "-4.84% (inactive)"}, {"smiles": "CCOc1ccc(C2CC(c3ccc(CC)cc3)n3nc(N)nc3N2)cc1", "note": "(stereo not given)", "growth inhibition": "21% (inactive)"}, {"smiles": "COC(=O)CSc1nc(C)cc(Oc2ccccc2)n1", "growth inhibition": "-5.81% (inactive)"}, {"smiles": "CCCN(CCC)C(=O)CCS(=O)(=O)c1cccc2nsnc12", "growth inhibition": "-18.6% (inactive)"}, {"smiles": "O=C(NC1CCCC1)C1c2ccccc2C(=O)N1CCCN1CCOCC1", "note": "(stereo not given)", "growth inhibition": "-1.37% (inactive)"}, {"smiles": "CCCCCOC(=O)NCC(O)c1ccccc1", "note": "(stereo not given)", "growth inhibition": "-8.97% (inactive)"}, {"smiles": "Cc1cc(C)c2c(=O)n(CC(=O)N3CCC(N4CCCCC4)CC3)sc2n1", "growth inhibition": "9.28% (inactive)"}, {"smiles": "Cn1c(=O)c2cc(NCc3ccccc3)nnc2n(C)c1=O", "growth inhibition": "-9.73% (inactive)"}, {"smiles": "COC(=O)C1=CNC=C(C(=O)OC)C1c1ccc(C(=O)OC)cc1", "growth inhibition": "6.7% (inactive)"}, {"smiles": "CC(O)c1cccc(NC(=O)CCC(=O)O)c1", "note": "(stereo not given)", "growth inhibition": "-3.43% (inactive)"}, {"smiles": "CCSc1nnc(NC(=O)c2cc3c(s2)CCCC3)s1", "growth inhibition": "-0.425% (inactive)"}, {"smiles": "CC(CCc1ccco1)NC(=O)c1cc2c(-c3ccccc3F)nn(C)c2s1", "note": "(stereo not given)", "growth inhibition": "5.7% (inactive)"}, {"smiles": "COc1ccc(CNC(=O)c2ccc3c(c2)N(C)C(=O)CS3=O)cc1", "note": "(stereo not given)", "growth inhibition": "7.29% (inactive)"}, {"smiles": "Cc1ccc(OCCN2CCCCCC2)c(C)c1", "growth inhibition": "2.46% (inactive)"}, {"smiles": "C(=N\\c1nccs1)/c1cccnc1", "growth inhibition": "-11.4% (inactive)"}, {"smiles": "Cc1ccc(S(=O)(=O)CCc2nc3ccccc3n2CCC#N)cc1", "growth inhibition": "0.82% (inactive)"}, {"smiles": "CCOC(=O)CC1C(=O)NCCN1Cc1cccc(OC)c1", "note": "(stereo not given)", "growth inhibition": "-6.96% (inactive)"}, {"smiles": "COc1ccc(-c2cc(C(F)(F)F)n3nc(C)cc3n2)cc1", "growth inhibition": "-2.2% (inactive)"}, {"smiles": "Cn1c(=O)[nH]c(=O)c2c1nc(N1CCCCC1)n2CCSc1nc2ccccc2o1", "growth inhibition": "-1.63% (inactive)"}, {"smiles": "O=C(CN1C(=O)c2ccccc2S1(=O)=O)NC1CCCCCC1", "growth inhibition": "-5% (inactive)"}, {"smiles": "CC(C)n1c(=O)[nH]c2ccccc21", "growth inhibition": "-9.29% (inactive)"}, {"smiles": "O=C(O)C1C2C=CC3(CN(C/C=C/c4ccccc4)C(=O)C13)O2", "note": "(stereo not given)", "growth inhibition": "-3.43% (inactive)"}, {"smiles": "CCCn1nc2ccccc2c1P(=N)(N1CCOCC1)N1CCOCC1", "growth inhibition": "-23.5% (inactive)"}, {"smiles": "CCOc1ccc(C2N(c3ccc(F)cc3)C(=O)C3CCCN32)cc1", "note": "(stereo not given)", "growth inhibition": "-2.44% (inactive)"}, {"smiles": "COc1ccc(-n2c(C)nc3c(cnn3-c3ccc(C)c(C)c3)c2=O)cc1", "growth inhibition": "8.51% (inactive)"}, {"smiles": "CCSCCOC(=O)C1=C(C)NC(=O)NC1c1cccc(OC)c1OC", "note": "(stereo not given)", "growth inhibition": "-9.84% (inactive)"}, {"smiles": "CCOc1ccc(NC(=O)CSc2nc3c(c(=O)n2-c2ccccc2OC)SCC3)cc1", "growth inhibition": "-3.66% (inactive)"}, {"smiles": "CCOc1ccccc1N1C(=O)c2cccnc2C1=O", "growth inhibition": "7.41% (inactive)"}, {"smiles": "CCOc1ccc(-n2c(SCC(=O)NCc3ccco3)nc3c(c2=O)SCC3)cc1", "growth inhibition": "-19.1% (inactive)"}, {"smiles": "Cc1ccc(-c2nnc3n2N=C(c2ccccc2)CS3)cc1", "growth inhibition": "6.07% (inactive)"}, {"smiles": "Cc1cc(N2CCCC2)n2nc(C)nc2n1", "growth inhibition": "-17.2% (inactive)"}, {"smiles": "CS(=O)(=O)c1ccc(N)cc1", "growth inhibition": "-8.62% (inactive)"}]}]}
